Screens as filed in PubChem.
Only some compounds are listed: those with a hit (about 4.6% of all), similar ones and a draw of the others.
GPR7 antagonist: blocks human GPR7 receptor signaling; P48145; GPR7-expressing cells, fluorescence antagonist assay; inhibition, % at 4.4 µM; 1.1% of 290,000 active; in the data active = inhibition above about 16%, passing the limit was not always enough;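 note: cells stimulated with the agonist NPW; 0% = agonist with vehicle and 100% = vehicle without agonist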
OX1R antag-1: antagonists of human orexin 1 receptor; 0.43% of 330,000 active; CHO/OX1R cells, Fluo-8 calcium fluorescence, orexin A; O43613; inhibition, % at 5 µM; AID 434989;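 active = inhibition above its plate's threshold, mean inhibition of all tested compounds on the plate plus 3 SD, cut at about 37% in these data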;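 note: 0% = orexin A challenge wells and 100% = SB-334867-A antagonist wells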
Target sequence (O43613 whole entry, looked up): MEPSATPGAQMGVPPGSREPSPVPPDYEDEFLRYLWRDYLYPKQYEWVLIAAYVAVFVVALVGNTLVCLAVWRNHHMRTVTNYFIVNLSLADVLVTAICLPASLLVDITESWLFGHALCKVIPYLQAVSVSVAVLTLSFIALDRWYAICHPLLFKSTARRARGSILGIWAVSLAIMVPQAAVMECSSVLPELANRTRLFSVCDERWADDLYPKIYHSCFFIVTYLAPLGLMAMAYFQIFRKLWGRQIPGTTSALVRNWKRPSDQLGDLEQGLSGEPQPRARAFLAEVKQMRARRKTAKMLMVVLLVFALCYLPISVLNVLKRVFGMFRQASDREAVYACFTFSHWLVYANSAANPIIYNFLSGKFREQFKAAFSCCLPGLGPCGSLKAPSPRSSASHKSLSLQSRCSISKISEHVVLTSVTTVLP
TAAR1 ag: human TAAR1 agonism; Q96RJ0; CHO RD-HGA16 TAAR1, Fluo-8 calcium fluorescence; vehicle wells 0%, saturating PEA agonist 100%; activation, % at 3 µM; 0.99% of 360,000 active; AID 624467;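 active = activation above the mean activation of all test compounds in the run plus 3 SD, cut at about 38% in these data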
Target sequence (Q96RJ0 whole entry, looked up): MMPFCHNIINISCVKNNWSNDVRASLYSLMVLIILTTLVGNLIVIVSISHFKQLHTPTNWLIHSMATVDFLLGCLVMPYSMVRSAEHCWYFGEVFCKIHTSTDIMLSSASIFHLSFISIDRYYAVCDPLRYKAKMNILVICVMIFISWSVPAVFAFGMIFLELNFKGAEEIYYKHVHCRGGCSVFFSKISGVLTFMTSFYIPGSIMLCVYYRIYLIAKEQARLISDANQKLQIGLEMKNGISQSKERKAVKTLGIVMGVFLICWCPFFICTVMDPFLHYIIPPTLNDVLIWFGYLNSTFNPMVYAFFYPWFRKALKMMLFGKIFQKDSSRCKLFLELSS
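Assay system – CHO-derived RD-HGA16 cells with stable Gα16 and human TAAR1 · Compound dosing – one-point dosing at 3 µM (nominal) · Incubation – 17-24 h seeding, 75 min 37 °C dye, 30 min RT · Measured by – kinetic Fluo-8 calcium fluorescence · Control set – DMSO vehicle as 0%, PEA at EC100 as 100% · Repeats – single well for each compound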
TAAR1 antagonist: antagonists of human TAAR1; Q96RJ0; CHO RD-HGA16 TAAR1, Fluo-8 calcium fluorescence, antagonist; inhibition, % at 3 µM; 1.5% of 360,000 active; AID 624466;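 active = inhibition above a per-plate cutoff, the mean inhibition of test compounds on that plate plus 3 SD, cut at about 49% in these data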;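 note: 0% = DMSO plus EC80 beta-PEA response and 100% = DMSO alone without agonist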
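Test system – hTAAR1-expressing CHO RD-HGA16 cells, Gα16-coupled · Also added – β-PEA at EC80 concentration, post-compound challenge · Compound – 3 µM, single point · Incubation – dye loading 75 min at 37 °C, then 30 min room temperature · Measured by – Fluo-8 intracellular calcium dye fluorescence, real-time kinetic reads · Benchmarks – vehicle and agonist controls · Replicates – singlicate, one well per test compound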
CHO parental Ca: signal in parental CHO cells, OX1R antagonist counter-screen | parental CHO-K1, ATP-induced calcium, Fluo-8 fluorescence | inhibition, % at 5.6 µM | 0.63% of 330,000 active | AID 463079;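 active = inhibition above that plate's mean sample inhibition plus 3 SD, cut at about 26% in these data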;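 note: 0% = ATP-challenged DMSO wells and 100% = DMSO wells without ATP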
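test system = CHO parental line | reagent = ATP stimulus | measured by = intracellular calcium via Fluo-8 no-wash fluorescent dye | control set = ATP and no-ATP DMSO wells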
OX1R antag-2: blocks the human orexin 1 receptor; O43613; OX1R-expressing cells, FRET antagonist read-out; inhibition, % at 6.6 µM; 1.8% of 330,000 active; in the data active = inhibition mostly above about 38%, no sharp cut-off; inactive = mostly below about 40%;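 note: 0% = agonist challenge alone and 100% = reference antagonist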
TAAR1 ag confirm: human TAAR1 agonism, confirmed. shares compounds with TAAR1 ag. CHO RD-HGA16 TAAR1, Fluo-8 calcium fluorescence; scaled: DMSO 0%, maximal phenethylamine 100%. 82% of 2,400 active. activation, % at 3 µM;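 active = activation above a cutoff set at the run's mean compound activation plus 3 SD, cut at about 39% in these data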
Ga16 ag counter: nonselective agonism, TAAR1 counter-screen | 50% of 2,400 active | shares compounds with TAAR1 ag | activation, % at 3 µM | AID 651787 | CHO-Ga16 parental, Fluo-8 calcium fluorescence; normalized to maximal ATP response, DMSO zero;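 active = activation above the run cutoff, the mean activation over all tested wells plus 3 SD, cut at about 12% in these data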;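 note: 0% = DMSO wells and 100% = maximal ATP response on the peak over basal ratio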
TAAR1 desens: counter-screen for human TAAR1 agonists: agonists that desensitize TAAR1; shares compounds with TAAR1 ag; CHO RD-HGA16 hTAAR1, Fluo-8 calcium, beta-PEA response inhibition; inhibition, % at 3 µM; 46% of 2,400 active; AID 651951;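 active = inhibition above the run cutoff, the mean inhibition of all test compounds plus 3 SD, cut at about 49% in these data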;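 note: beta-PEA stimulus applied at its EC80; loss of beta-PEA calcium signal after compound pretreatment read as receptor desensitization; 0% = DMSO with beta-PEA at EC80 and 100% = DMSO alone without agonist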
Ga16 nonsel ant: nonselective Ga16 antagonism, counter-screen; shares compounds with TAAR1 ag; CHO-Ga16 ATP-induced calcium, Fluo-8 fluorescence; 39% of 2,400 active; inhibition, % at 3 µM;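 active = inhibition above the plate's mean compound inhibition plus 3 SD, computed per plate, cut at about 22% in these data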;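 note: 0% = EC80 ATP with DMSO and 100% = DMSO wells without ATP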
Active calls of the source: *.

How did COC(=O)c1ccc(Nc2ccc3nonc3c2[N+](=O)[O-])cc1 do in these assays?
GPR7 antagonist: -10; OX1R antag-1: -3; TAAR1 ag: 2; TAAR1 antagonist: -4; CHO parental Ca: -3; OX1R antag-2: 5

How did CCOC(=O)C1CCN(C(=O)COc2ccc(Br)cc2Br)CC1 do in these assays?
GPR7 antagonist: 1; OX1R antag-1: -24; TAAR1 ag: 12; TAAR1 antagonist: -5; CHO parental Ca: -6; OX1R antag-2: 16

Results for COc1ccccc1CCN1C(=S)NC(C)(C)CC1(C)O (centres undefined) ?
GPR7 antagonist: -4; OX1R antag-1: -28; TAAR1 ag: 51*; TAAR1 antagonist: 6; CHO parental Ca: -21; OX1R antag-2: 26; TAAR1 ag confirm: 74*; Ga16 ag counter: 0; TAAR1 desens: 43; Ga16 nonsel ant: 9

Results for CCCCn1c(CCNC(=O)c2ccco2)nc2ccccc21 ?
GPR7 antagonist: -9; OX1R antag-1: -16; TAAR1 ag: 3; TAAR1 antagonist: -6; CHO parental Ca: -6; OX1R antag-2: 27

What do the screens show for `COc1cccc(OC)c1OCC(O)CN1CCN(c2ccc(F)cc2)CC1` (centres undefined)?
GPR7 antagonist: 0; OX1R antag-1: -26; TAAR1 ag: 1; TAAR1 antagonist: -22; CHO parental Ca: -16; OX1R antag-2: 2

Results for COc1ccc(S(=O)(=O)N(C)CC(=O)NCCc2ccccc2)cc1OC ?
GPR7 antagonist: -11; OX1R antag-1: -1; TAAR1 ag: 6; TAAR1 antagonist: 3; CHO parental Ca: -8; OX1R antag-2: 0

How did CSc1nnc(COc2ccc(C)cc2)n1N do in these assays?
GPR7 antagonist: -6; OX1R antag-1: 8; TAAR1 ag: 4; TAAR1 antagonist: -12; CHO parental Ca: -1; OX1R antag-2: 10

Results for Cc1cc2nc3c(=O)n(C4CCCCC4)c(=O)[nH]c3nc2cc1N ?
GPR7 antagonist: -13; TAAR1 ag: 57*; TAAR1 antagonist: 12; TAAR1 ag confirm: 28; Ga16 ag counter: 64*; TAAR1 desens: 27; Ga16 nonsel ant: 39*

What do the screens show for `COc1cccc(-c2c(C(=O)N/N=C/c3ccsc3)nnn2-c2nonc2N)c1`?
GPR7 antagonist: -12; OX1R antag-1: -28; TAAR1 ag: 129*; TAAR1 antagonist: 32; CHO parental Ca: -9; OX1R antag-2: 26; TAAR1 ag confirm: 145*; Ga16 ag counter: 106*; TAAR1 desens: 72*; Ga16 nonsel ant: 29*

What do the screens show for `CC(C)N(C)CCOC(=O)/C=C/c1ccccc1`?
GPR7 antagonist: -4; OX1R antag-1: -12; TAAR1 ag: 73*; TAAR1 antagonist: 54*; CHO parental Ca: 1; OX1R antag-2: 8; TAAR1 ag confirm: 3; Ga16 ag counter: 0; TAAR1 desens: 11; Ga16 nonsel ant: 0

Results for Clc1ccc(-c2nnnn2-c2ccc(Cl)cc2)cc1 ?
GPR7 antagonist: -10; OX1R antag-1: -10; TAAR1 ag: 2; TAAR1 antagonist: -44; CHO parental Ca: -9; OX1R antag-2: 11

How did CCCCc1c(-c2ccccc2OC)ncn1CCc1ccccc1Cl do in these assays?
TAAR1 ag: 64*; TAAR1 antagonist: 89*; TAAR1 ag confirm: 74*; Ga16 ag counter: 11; TAAR1 desens: 75*; Ga16 nonsel ant: 36*

Results for CCCc1c(-c2ccccc2Br)ncn1Cc1ccccc1OC ?
TAAR1 ag: 2; TAAR1 antagonist: 10

What do the screens show for `COc1ccc(NC(=O)C[C@H]2C(=O)N(c3ccccc3)C[C@@H]2C)cc1`?
TAAR1 ag: 2; TAAR1 antagonist: 8

Results for CCCCC(=O)NC(=S)NNC(=O)c1ccc(OC)cc1 ?
GPR7 antagonist: -4; OX1R antag-1: 7; TAAR1 ag: 85*; TAAR1 antagonist: 38; CHO parental Ca: 14; OX1R antag-2: 8; TAAR1 ag confirm: 99*; Ga16 ag counter: 82*; TAAR1 desens: 51*; Ga16 nonsel ant: 44*

What do the screens show for `CC(C)C(NS(=O)(=O)c1c(Cl)cccc1Cl)C(=O)OCC(=O)c1c[nH]c2ccccc12` (centres undefined)?
GPR7 antagonist: 0; OX1R antag-1: -7; TAAR1 ag: 7; TAAR1 antagonist: 20; CHO parental Ca: -12; OX1R antag-2: 24

What do the screens show for `CCC(C)N=Cc1c(Nc2ccccc2)nc2c(C)cccn2c1=O` (centres undefined)?
GPR7 antagonist: -7; OX1R antag-1: -4; TAAR1 ag: 2; TAAR1 antagonist: -31; CHO parental Ca: 4; OX1R antag-2: 13

What do the screens show for `CC(=NCCc1ccccc1)C1=C(O)CCC1=O`?
GPR7 antagonist: -2; OX1R antag-1: -14; TAAR1 ag: 105*; TAAR1 antagonist: 74*; CHO parental Ca: -9; OX1R antag-2: 5; TAAR1 ag confirm: 98*; Ga16 ag counter: 1; TAAR1 desens: 73*; Ga16 nonsel ant: 8

What do the screens show for `Nc1ncncc1-c1ccc(F)cc1`?
TAAR1 ag: 1; TAAR1 antagonist: -23

What do the screens show for `CCOc1ccccc1C(=O)N[C@H](C(=O)Nc1nc2c(s1)CCCC2)C(C)C`?
GPR7 antagonist: -14; OX1R antag-1: -49; TAAR1 ag: 46*; TAAR1 antagonist: -23; CHO parental Ca: -36; OX1R antag-2: 17; TAAR1 ag confirm: 41*; Ga16 ag counter: 13*; TAAR1 desens: 3; Ga16 nonsel ant: 6
